Measurements: ChEMBL document CHEMBL1821591, “Cytotoxic bipyridines from the marine-derived actinomycete Actinoalloteichus cyanogriseus WH1-2216-6” (J Nat Prod, 2011)
Converted amounts (≈) assume the structure as drawn.

Experiments:
HL-60 = assay: Cytotoxicity against human HL60 cells after 72 hrs by MTT assay; assay type: functional, cell-based; conditions: HL-60, 72 h
How it was run: (§1)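 MTT read-out on HL-60, K562 and KB; activity expressed as IC50 in μM.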

K562 = assay: Cytotoxicity against human K562 cells after 72 hrs by MTT assay; assay type: functional, cell-based; conditions: K562, 72 h; how it was run: as §1
Escherichia coli = assay: Antimicrobial activity against Escherichia coli after 24 hrs by agar dilution method; assay type: functional
A549 = assay: Cytotoxicity against human A549 cells after 24 hrs by SRB assay; assay type: functional, cell-based; conditions: A549, 24 h
Pseudomonas aeruginosa = assay: Antimicrobial activity against Pseudomonas aeruginosa after 24 hrs by agar dilution method; assay type: functional
Candida albicans = assay: Antimicrobial activity against Candida albicans after 24 hrs by agar dilution method; assay type: functional
KB = assay: Cytotoxicity against human KB cells after 72 hrs by MTT assay; assay type: functional, cell-based; how it was run: as §1
Klebsiella aerogenes = assay: Antimicrobial activity against Aerobacter aerogenes after 24 hrs by agar dilution method; assay type: functional

COc1cc(/C=N/O)nc(-c2ccccn2)c1 [CAERULOMYCIN A]
IC50 (HL-60): 710 nM
IC50 (K562): > 50000 nM
MIC (Escherichia coli): 10.9 µM (≈ 2.5 µg/mL)
IC50 (A549): 260 nM
MIC (Pseudomonas aeruginosa): 21.8 µM (≈ 5 µg/mL)
MIC (Candida albicans): 21.8 µM (≈ 5 µg/mL)
IC50 (KB): > 50000 nM

O=C(O)c1cn(C2CC2)c2cc(N3CCNCC3)c(F)cc2c1=O [CIPROFLOXACIN LACTATE]
MIC (Klebsiella aerogenes): 0.94 µM
MIC (Pseudomonas aeruginosa): 3.8 µM
MIC (Candida albicans): 1.2 µM

CC(=O)N1CCN(c2ccc(OCC3COC(Cn4ccnc4)(c4ccc(Cl)cc4Cl)O3)cc2)CC1 (centres undefined) [KETOCONAZOLE]
MIC (Klebsiella aerogenes): 0.94 µM (≈ 0.5 µg/mL)
MIC (Escherichia coli): 1.9 µM (≈ 1.01 µg/mL)
MIC (Pseudomonas aeruginosa): 3.8 µM (≈ 2.02 µg/mL)
MIC (Candida albicans): 1.2 µM (≈ 0.638 µg/mL)
